# Reference: ChEMBL document CHEMBL1938358, “A multivalent approach to the discovery of long-acting β(2)-adrenoceptor agonists for the treatment of asthma and COPD” (Bioorg Med Chem Lett, 2012)
# pEC50, pIC50: −log10 of the molar value. Calls of active or inactive are those of the source. The rule behind the calls is not given here.
# Assays:
# [1] = target: T1, Beta-2 adrenergic receptor (Homo sapiens, UniProt P07550); experiment: Displacement of [3H]dihydroalprenolol from beta2-adrenoceptor after 90 mins by liquid scintillation counting
# Target sequence in this assay (P07550 whole entry): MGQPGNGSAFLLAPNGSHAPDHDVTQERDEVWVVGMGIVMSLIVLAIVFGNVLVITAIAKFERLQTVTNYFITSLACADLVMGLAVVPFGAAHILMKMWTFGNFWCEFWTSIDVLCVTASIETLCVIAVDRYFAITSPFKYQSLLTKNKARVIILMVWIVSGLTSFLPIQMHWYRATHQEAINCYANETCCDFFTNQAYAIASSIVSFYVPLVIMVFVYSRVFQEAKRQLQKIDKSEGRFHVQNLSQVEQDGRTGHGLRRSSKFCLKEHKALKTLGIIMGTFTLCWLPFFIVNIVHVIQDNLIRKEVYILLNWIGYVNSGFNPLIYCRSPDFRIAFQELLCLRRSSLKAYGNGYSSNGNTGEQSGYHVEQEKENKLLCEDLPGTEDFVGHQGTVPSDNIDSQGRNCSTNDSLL
# [2] = target: T1, Beta-2 adrenergic receptor; experiment: Agonist activity at recombinant human beta2-adrenoceptor expressed in whole cells assessed as cAMP accumulation by homogeneous radioimmunoassay; assay type: functional, cell-based
# Target sequence in this assay (P07550 whole entry): as above
# [3] = target: T1, Beta-2 adrenergic receptor; experiment: Agonist activity at beta2-adrenoceptor endogenously expressed in human BEAS-2B cells assessed as cAMP accumulation by homogeneous radioimmunoassay; assay type: functional, cell-based
# Target sequence in this assay (P07550 whole entry): as above
# Homo sapiens = species on record: Homo sapiens; experiment: Selectivity ratio of pEC50 for recombinant human beta2-adrenoceptor to pEC50 for human beta1-adrenoceptor
# Outline: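 Agonist stimulation of cAMP accumulation was measured by homogeneous radioimmunoassay (Flashplate) in whole cells overexpressing cloned human β2- or β1-adrenoceptor. Selectivity was calculated as the ratio of agonist EC50 potencies at the two subtypes.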
# Cavia porcellus [4] = experiment: Bronchoprotective activity in Ach-stimulated guinea pig assessed as reduction in pulmonary resistance at 30 ug/mL administered via nebulization measured after 1.5 hrs by head-out plethysmography; assay type: functional, organism-based
# Outline: (§1)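 Guinea pigs dosed by nebulization, with water as control. Pulmonary resistance was measured in anesthetized, spontaneously breathing animals by head-out plethysmography. Bronchoconstriction was induced with increasing intravenous acetylcholine doses. The read-out was PD2, the ACh dose needed to double baseline resistance.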
# Cavia porcellus [5] = experiment: Bronchoprotective activity in Ach-stimulated guinea pig assessed as reduction in pulmonary resistance at 30 ug/mL administered via nebulization measured at 48 hrs post-dosing by head-out plethysmography; assay type: functional, organism-based; outline: as §1
# [6] = target: T1, Beta-2 adrenergic receptor; experiment: Ratio of pEC50 for recombinant human beta2-adrenoceptor expressed in whole cells to pEC50 for beta2-adrenoceptor endogenously expressed in human BEAS-2B cells; assay type: cell-based
# Outline: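 cAMP accumulation was measured by homogeneous radioimmunoassay (Flashplate) in two systems: whole cells overexpressing cloned human β2-adrenoceptor, and BEAS-2B human bronchial epithelial cells with endogenous β2-adrenoceptor. Potency was taken from each, and intrinsic activity from BEAS-2B.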
# Target sequence in this assay (P07550 whole entry, looked up): as the sequence (P07550 whole entry) above
# [7] = target: Beta-1 adrenergic receptor (Homo sapiens, UniProt P08588); experiment: Agonist activity at recombinant human beta1-adrenoceptor expressed in whole cells assessed as cAMP accumulation by homogeneous radioimmunoassay; assay type: functional, cell-based
# Beta-1 adrenergic receptor, sequence (P08588 whole entry): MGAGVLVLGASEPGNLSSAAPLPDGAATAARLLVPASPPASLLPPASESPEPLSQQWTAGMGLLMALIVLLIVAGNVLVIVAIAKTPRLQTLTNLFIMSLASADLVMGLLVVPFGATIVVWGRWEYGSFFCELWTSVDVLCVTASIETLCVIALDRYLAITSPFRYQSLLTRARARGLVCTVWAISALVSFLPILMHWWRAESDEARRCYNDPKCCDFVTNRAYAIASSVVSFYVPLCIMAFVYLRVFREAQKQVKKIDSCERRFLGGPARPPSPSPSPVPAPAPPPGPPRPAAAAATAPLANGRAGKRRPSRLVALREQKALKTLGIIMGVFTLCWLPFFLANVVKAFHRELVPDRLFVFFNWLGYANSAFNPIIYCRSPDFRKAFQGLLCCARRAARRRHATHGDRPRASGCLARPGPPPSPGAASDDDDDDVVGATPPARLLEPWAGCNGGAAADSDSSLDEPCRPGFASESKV
# Cavia porcellus [8] = experiment: Bronchoprotective activity in Ach-stimulated guinea pig assessed as reduction in pulmonary resistance at 300 ug/mL administered via nebulization measured after 24 hrs by head-out plethysmography; assay type: functional, organism-based
Structure (SMILES),pIC50 [1],pEC50 [2],further results
OCc1cc(C(O)CNCC2CCCC(CNCC(O)c3ccc(O)c(CO)c3)C2)ccc1O (configuration not stated),5.00,,
COc1ccc(C(O)CNc2ccc(CCNCC(O)c3ccc(O)c(CO)c3)cc2)c(OC)c1 (configuration not stated),,7.40,
OCc1cc(C(O)CNCCc2ccc(NCC(O)c3ccccc3)cc2)ccc1O (configuration not stated),7.40,9.50,
COc1ccc(OC)c(C(O)CNc2ccc(CCNCC(O)c3ccc(O)c(CO)c3)cc2)c1 (configuration not stated),,8.20,
OCc1cc(C(O)CNCCCCCCNCC(O)c2ccc(O)c(CO)c2)ccc1O (configuration not stated),5.10,,
Cc1ccc(C(O)CNc2ccc(CCNCC(O)c3ccc(O)c(CO)c3)cc2)cc1 (configuration not stated),,8.60,
O=CNc1cc([C@@H](O)CNCCc2ccc(NC[C@H](O)c3ccccc3)cc2)ccc1O [MILVETEROL],,10.20,pEC50 [3]: 9.30; Ratio (Homo sapiens): > 300; Activity (Cavia porcellus [4]): Active; Activity (Cavia porcellus [5]): Active; Ratio [6]: 10; pEC50 [7]: 7.60
OCc1cc(C(O)CNCCc2ccc(NCC(O)c3ccc(O)c(CO)c3)cc2)ccc1O (configuration not stated),6.60,,
OCc1cc(C(O)CNCCCCNCC(O)c2ccc(O)c(CO)c2)ccc1O (configuration not stated),5.00,,
Nc1c(Cl)cc([C@@H](O)CNCCc2ccc(NC[C@H](O)c3ccccc3)cc2)cc1Cl,,9.40,
OC(CNCCc1ccc(NCC(O)c2ccccc2)cc1)c1ccccc1 (configuration not stated),6.60,,
OCc1cc(C(O)CNCCc2ccc(NCC(O)c3ccc(Cl)cc3)cc2)ccc1O (configuration not stated),,8.80,
OCc1cc(C(O)CNCc2ccc(CNCC(O)c3ccc(O)c(CO)c3)cc2)ccc1O (configuration not stated),4.30,,
O=c1ccc2c([C@@H](O)CNCCc3ccc(NC[C@H](O)c4ccccc4)cc3)ccc(O)c2[nH]1,,9.90,pEC50 [3]: 8.90; Ratio [6]: 10
OCc1cc(C(O)CNCCc2ccc(NCC(O)c3ccc(F)cc3)cc2)ccc1O (configuration not stated),,8.70,
OCc1cc(C(O)CNCc2cccc(CNCC(O)c3ccc(O)c(CO)c3)c2)ccc1O (configuration not stated),4.70,,
OCc1cc(C(O)CNCCc2ccc(NCC(O)c3ccc(O)cc3)cc2)ccc1O (configuration not stated),,8.10,

Structure (SMILES),pIC50 [1],pEC50 [2],further results
CC(C)CCc1ccc(C(O)CNc2ccc(CCNCC(O)c3ccc(O)c(CO)c3)cc2)cc1 (configuration not stated),,7.20,
OCc1cc(C(O)CNCCc2ccc(CCNCC(O)c3ccc(O)c(CO)c3)cc2)ccc1O (configuration not stated),4.00,,
OCc1cc(C(O)CNCCc2ccc(OCC(O)c3ccccc3)cc2)ccc1O (configuration not stated),,9.40,
OCc1cc(C(O)CNCCCCCCOCCCCc2ccccc2)ccc1O (configuration not stated),,,Activity (Cavia porcellus [5]): inactive; Activity (Cavia porcellus [8]): Active
OCc1cc(C(O)CNC2Cc3ccc(NCC(O)c4ccccc4)cc3C2)ccc1O (configuration not stated),,8.30,
OCc1cc(C(O)CN[C@H]2CC[C@H](NCC(O)c3ccc(O)c(CO)c3)CC2)ccc1O (some centres not stated),5.30,,
OCc1cc(C(O)CNC2CCC(CC3CCC(NCC(O)c4ccc(O)c(CO)c4)CC3)CC2)ccc1O (configuration not stated),4.70,,
OCc1cc(C(O)CNCCc2ccc(NCC(O)c3ccc(-c4ccccc4)cc3)cc2)ccc1O (configuration not stated),,7.40,
OCc1cc(C(O)CNCCc2ccc(NCC(O)c3ccc4ccccc4c3)cc2)ccc1O (configuration not stated),,7.30,
OCc1cc(C(O)CNCc2ccc(NCC(O)c3ccc(O)c(CO)c3)cc2)ccc1O (configuration not stated),5.70,,
CC(C)(Cc1ccc(NCC(O)c2ccccc2)cc1)NCC(O)c1ccc(O)c(CO)c1 (configuration not stated),,9.50,
OCc1cc([C@@H](O)CNCCc2ccc(NC[C@@H](O)c3ccccc3)cc2)ccc1O (mixture of isomers),,9.50,pEC50 [3]: 8.40; Ratio [6]: 10; pEC50 [7]: 6.60
CC(C)(CNCC(O)c1ccc(O)c(CO)c1)CNCC(O)c1ccc(O)c(CO)c1 (configuration not stated),3.60,,
CC(C)(C)c1ccc(C(O)CNc2ccc(CCNCC(O)c3ccc(O)c(CO)c3)cc2)cc1 (configuration not stated),,7.30,
CN(CC(O)c1ccccc1)c1ccc(CCNCC(O)c2ccc(O)c(CO)c2)cc1 (configuration not stated),,8.70,
OCc1cc([C@@H](O)CNCCc2ccc(NC[C@H](O)c3ccccc3)cc2)ccc1O,,10.00,pEC50 [3]: 8.90; Ratio (Homo sapiens): > 300; Activity (Cavia porcellus [4]): Active; Activity (Cavia porcellus [5]): inactive; Ratio [6]: 10; pEC50 [7]: 6.60
